Assay results published in ChEMBL document CHEMBL1250448, “Inhibitor hijacking of Akt activation” (Nat Chem Biol, 2009).

How the values were obtained:
[1] = biological target: RAF proto-oncogene serine/threonine-protein kinase (Homo sapiens) (UniProt P04049); assay: Inhibition of RAF1 at 1 uM in presence of 100 uM ATP by Select Screen kinase assay relative to untreated control
In short: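 Commercial SelectScreen profiling panel of 220 purified kinases. Each kinase was tested at a single inhibitor concentration of 1 μM, and activity was expressed as percent inhibition.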

[2] = biological target: Tyrosine-protein kinase CSK (Homo sapiens) (UniProt P41240); assay: Inhibition of CSK at 1 uM in presence of 10 uM ATP by Select Screen kinase assay relative to untreated control
Sequence of Tyrosine-protein kinase CSK (Homo sapiens) (P41240 2-450 limits assumed): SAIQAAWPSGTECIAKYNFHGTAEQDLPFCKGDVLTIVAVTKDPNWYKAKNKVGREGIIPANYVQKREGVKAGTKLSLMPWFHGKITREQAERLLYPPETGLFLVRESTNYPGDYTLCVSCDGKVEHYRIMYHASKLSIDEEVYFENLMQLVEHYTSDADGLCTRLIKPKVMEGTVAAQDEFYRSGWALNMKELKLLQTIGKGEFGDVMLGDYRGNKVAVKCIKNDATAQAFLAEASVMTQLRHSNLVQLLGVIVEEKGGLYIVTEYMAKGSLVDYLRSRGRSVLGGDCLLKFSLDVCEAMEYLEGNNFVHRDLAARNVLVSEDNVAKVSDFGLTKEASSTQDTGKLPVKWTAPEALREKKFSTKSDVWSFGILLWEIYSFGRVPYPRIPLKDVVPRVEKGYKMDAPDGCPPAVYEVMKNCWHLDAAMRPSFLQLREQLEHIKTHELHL
In short: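 Single-point screen at 1 μM against a panel of 220 purified kinases, run by Invitrogen staff as a SelectScreen profiling service. Read-out is percent inhibition of kinase activity.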

[3] = biological target: Tyrosine-protein kinase Fyn (Homo sapiens) (UniProt P06241); assay: Inhibition of FYN at 1 uM in presence of 10 uM ATP by Select Screen kinase assay relative to untreated control
Sequence of Tyrosine-protein kinase Fyn (Homo sapiens) (P06241 2-537 limits assumed): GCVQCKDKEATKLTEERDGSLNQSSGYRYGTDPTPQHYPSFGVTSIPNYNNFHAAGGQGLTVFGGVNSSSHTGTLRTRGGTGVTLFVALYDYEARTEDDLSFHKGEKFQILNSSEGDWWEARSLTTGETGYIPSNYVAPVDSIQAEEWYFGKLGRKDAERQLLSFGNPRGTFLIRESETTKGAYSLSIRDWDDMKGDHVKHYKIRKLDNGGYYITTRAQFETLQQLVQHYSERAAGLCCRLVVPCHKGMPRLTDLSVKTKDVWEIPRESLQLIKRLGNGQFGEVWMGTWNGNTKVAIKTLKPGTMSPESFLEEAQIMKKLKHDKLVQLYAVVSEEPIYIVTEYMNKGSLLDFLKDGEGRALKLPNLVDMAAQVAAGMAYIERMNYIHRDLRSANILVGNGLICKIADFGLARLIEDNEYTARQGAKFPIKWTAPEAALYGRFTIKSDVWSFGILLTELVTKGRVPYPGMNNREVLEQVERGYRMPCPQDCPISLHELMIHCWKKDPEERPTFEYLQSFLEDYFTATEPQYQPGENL
In short: (§1)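 Single-concentration profiling at 1 μM against a panel of 220 purified kinases, run as an outsourced SelectScreen kinase profiling service. Activity is expressed as percent inhibition.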

[4] = biological target: T1, Homeodomain-interacting protein kinase 4 (Homo sapiens) (UniProt Q8NE63); assay: Inhibition of HIPK4 at 1 uM in presence of 10 uM ATP by Select Screen kinase assay relative to untreated control; in short: as §1
T1 sequence (whole entry): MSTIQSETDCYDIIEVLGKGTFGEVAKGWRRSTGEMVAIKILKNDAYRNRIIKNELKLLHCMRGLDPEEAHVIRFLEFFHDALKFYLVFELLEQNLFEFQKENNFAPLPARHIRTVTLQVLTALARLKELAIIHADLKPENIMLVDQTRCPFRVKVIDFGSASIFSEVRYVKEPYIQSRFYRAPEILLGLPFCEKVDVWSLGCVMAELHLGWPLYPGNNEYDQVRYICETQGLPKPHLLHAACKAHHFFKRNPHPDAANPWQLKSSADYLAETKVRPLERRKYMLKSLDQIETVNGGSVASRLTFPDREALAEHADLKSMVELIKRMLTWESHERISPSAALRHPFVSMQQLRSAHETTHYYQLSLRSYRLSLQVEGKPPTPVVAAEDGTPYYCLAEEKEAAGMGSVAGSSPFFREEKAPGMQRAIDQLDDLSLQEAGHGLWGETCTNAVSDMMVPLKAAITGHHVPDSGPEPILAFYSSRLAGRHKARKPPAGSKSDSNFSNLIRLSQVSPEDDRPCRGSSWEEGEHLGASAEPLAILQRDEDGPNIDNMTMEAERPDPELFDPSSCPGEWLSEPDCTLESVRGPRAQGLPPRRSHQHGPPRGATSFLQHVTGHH

[5] = test system: Mast/stem cell growth factor receptor Kit (Homo sapiens), P10721 [T670I]; assay: Inhibition of KIT T670I mutant at 1 uM in presence of 10 uM ATP by Select Screen kinase assay relative to untreated control; in short: as §1
Sequence of Mast/stem cell growth factor receptor Kit (Homo sapiens), P10721 [T670I] (P10721 whole entry T670I): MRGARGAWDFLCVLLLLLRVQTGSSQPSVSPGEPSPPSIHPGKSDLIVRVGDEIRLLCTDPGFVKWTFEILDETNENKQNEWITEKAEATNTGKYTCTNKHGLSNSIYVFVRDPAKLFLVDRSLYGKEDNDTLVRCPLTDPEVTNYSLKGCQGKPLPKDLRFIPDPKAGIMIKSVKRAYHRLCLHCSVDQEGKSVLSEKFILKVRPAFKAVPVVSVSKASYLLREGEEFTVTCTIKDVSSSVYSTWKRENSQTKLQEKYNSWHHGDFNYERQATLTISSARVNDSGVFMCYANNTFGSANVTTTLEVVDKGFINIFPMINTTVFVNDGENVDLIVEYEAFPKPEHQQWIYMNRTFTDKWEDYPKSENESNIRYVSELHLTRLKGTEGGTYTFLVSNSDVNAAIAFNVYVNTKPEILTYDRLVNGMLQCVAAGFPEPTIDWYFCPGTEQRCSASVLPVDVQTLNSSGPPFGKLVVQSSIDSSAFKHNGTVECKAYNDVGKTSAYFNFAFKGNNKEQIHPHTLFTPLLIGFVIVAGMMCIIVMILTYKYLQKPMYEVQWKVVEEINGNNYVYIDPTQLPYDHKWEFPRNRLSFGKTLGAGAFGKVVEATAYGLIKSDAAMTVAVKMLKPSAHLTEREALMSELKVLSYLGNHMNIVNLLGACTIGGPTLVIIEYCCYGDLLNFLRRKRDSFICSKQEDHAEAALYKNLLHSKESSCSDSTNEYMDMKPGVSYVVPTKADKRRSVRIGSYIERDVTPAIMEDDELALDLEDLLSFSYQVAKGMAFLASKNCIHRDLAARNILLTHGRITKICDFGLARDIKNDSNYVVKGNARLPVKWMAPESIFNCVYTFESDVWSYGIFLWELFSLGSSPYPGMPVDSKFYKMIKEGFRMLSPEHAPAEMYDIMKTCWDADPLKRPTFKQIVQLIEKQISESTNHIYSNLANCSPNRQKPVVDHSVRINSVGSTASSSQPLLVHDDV

[6] = biological target: Mitogen-activated protein kinase kinase kinase 9 (Homo sapiens) (UniProt P80192); assay: Inhibition of MAP3K9 at 1 uM in presence of 100 uM ATP by Select Screen kinase assay relative to untreated control; in short: as §1
Sequence of Mitogen-activated protein kinase kinase kinase 9 (Homo sapiens) (P80192 whole entry, looked up): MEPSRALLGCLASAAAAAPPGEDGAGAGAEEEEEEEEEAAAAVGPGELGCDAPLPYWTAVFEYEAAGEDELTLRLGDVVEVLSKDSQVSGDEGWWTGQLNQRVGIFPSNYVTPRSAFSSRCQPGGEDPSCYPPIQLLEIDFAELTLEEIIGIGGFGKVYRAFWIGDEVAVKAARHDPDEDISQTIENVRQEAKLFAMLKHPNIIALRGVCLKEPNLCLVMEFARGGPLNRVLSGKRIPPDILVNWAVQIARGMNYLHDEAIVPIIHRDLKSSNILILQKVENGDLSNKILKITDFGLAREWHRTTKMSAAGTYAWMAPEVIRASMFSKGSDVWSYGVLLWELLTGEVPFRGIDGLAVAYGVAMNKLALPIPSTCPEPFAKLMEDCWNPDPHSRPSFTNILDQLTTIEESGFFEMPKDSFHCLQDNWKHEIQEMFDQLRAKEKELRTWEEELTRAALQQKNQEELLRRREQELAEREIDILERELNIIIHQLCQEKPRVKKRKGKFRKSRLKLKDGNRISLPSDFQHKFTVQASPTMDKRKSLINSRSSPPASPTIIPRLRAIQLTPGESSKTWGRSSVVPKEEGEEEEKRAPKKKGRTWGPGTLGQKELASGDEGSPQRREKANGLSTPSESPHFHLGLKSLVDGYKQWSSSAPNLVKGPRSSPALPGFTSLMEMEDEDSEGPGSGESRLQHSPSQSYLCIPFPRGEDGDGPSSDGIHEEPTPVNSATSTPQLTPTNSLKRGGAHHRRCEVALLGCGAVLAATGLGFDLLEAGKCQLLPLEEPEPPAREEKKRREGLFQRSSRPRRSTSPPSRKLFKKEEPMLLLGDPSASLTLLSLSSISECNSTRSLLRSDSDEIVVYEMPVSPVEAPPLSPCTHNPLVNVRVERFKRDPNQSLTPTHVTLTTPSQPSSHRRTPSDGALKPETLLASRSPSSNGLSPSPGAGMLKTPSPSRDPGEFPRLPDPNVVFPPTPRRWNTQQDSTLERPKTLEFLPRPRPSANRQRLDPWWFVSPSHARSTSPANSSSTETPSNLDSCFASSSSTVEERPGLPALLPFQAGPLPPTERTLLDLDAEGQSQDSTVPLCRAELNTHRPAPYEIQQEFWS

[7] = biological target: T2, Mitogen-activated protein kinase 13 (Homo sapiens) (UniProt O15264); assay: Inhibition of MAPK13 at 1 uM in presence of 10 uM ATP by Select Screen kinase assay relative to untreated control; in short: as §1
T2 sequence (whole entry): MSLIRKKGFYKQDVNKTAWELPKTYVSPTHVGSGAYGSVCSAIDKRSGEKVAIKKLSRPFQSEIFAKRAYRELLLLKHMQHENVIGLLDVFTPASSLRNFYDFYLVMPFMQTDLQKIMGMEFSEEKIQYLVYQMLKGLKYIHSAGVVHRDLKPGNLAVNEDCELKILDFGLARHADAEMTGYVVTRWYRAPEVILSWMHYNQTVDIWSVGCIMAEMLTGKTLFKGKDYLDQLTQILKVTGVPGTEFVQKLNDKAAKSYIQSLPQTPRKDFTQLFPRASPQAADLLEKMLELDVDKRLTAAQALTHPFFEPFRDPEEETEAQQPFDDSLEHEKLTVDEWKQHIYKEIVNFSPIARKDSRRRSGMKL

[8] = biological target: T3, Serine/threonine-protein kinase Nek1 (Homo sapiens) (UniProt Q96PY6); assay: Inhibition of NEK1 at 1 uM in presence of 10 uM ATP by Select Screen kinase assay relative to untreated control; in short: as §1
T3 sequence (whole entry): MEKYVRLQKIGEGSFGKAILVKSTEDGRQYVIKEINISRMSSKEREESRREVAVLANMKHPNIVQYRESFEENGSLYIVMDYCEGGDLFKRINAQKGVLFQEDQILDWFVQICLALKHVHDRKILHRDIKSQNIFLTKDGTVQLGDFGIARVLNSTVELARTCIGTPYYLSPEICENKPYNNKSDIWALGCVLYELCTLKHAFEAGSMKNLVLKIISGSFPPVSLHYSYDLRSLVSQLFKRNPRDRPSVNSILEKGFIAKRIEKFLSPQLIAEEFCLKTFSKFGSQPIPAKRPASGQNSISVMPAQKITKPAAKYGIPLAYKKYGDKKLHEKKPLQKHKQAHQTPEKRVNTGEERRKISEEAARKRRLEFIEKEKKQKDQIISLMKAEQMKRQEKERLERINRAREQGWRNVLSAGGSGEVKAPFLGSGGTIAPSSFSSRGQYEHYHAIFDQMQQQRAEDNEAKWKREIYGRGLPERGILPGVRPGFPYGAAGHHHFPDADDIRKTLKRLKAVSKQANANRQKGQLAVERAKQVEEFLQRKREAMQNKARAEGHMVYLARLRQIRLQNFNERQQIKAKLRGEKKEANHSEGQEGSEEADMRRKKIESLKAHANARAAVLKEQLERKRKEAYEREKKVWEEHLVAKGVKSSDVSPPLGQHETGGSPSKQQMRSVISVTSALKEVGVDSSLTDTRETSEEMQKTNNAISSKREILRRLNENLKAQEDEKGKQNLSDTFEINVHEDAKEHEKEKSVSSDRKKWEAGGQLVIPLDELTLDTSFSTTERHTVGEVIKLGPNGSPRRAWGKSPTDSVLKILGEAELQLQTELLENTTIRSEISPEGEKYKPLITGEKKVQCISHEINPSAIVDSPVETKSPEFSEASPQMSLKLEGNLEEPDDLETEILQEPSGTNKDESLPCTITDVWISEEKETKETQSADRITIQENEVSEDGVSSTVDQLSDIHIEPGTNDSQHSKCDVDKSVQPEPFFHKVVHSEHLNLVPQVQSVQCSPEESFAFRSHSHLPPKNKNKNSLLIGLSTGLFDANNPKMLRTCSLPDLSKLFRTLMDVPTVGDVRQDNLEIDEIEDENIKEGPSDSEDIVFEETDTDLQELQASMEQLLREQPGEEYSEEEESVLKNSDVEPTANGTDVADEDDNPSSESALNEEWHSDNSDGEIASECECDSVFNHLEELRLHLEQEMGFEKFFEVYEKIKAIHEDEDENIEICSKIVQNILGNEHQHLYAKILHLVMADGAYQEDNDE

Sequence of RAF proto-oncogene serine/threonine-protein kinase (Homo sapiens) (P04049 whole entry): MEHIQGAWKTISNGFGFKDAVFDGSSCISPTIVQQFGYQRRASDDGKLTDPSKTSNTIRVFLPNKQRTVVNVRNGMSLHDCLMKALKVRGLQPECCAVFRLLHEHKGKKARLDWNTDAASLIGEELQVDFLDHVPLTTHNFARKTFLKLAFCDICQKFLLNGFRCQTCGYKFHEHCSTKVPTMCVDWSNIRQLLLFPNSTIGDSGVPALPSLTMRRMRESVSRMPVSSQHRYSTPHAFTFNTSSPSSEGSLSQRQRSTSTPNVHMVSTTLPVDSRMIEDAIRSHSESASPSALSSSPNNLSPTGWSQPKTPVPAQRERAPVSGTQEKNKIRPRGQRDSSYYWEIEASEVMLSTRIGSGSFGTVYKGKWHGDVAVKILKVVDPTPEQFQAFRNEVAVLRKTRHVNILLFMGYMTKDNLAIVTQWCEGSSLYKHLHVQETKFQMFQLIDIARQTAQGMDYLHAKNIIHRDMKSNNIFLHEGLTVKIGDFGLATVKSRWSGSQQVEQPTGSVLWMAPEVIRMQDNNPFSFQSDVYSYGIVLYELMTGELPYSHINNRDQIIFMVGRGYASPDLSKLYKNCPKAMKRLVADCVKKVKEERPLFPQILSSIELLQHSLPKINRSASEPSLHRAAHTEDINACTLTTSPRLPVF

inhibition [1] [%]	inhibition [2] [%]	inhibition [3] [%]	inhibition [4] [%]	inhibition [5] [%]	inhibition [6] [%]	inhibition [7] [%]	inhibition [8] [%]	SMILES
43	5	74	48	29	98	27	92	O=C(NCCCNc1nc(Nc2cccc(NC(=O)N3CCCC3)c2)ncc1I)c1cccs1
12	3	13	18	11	22	12	18	COc1ccccc1N1CCN(c2ncnc3[nH]nc(Br)c23)CC1

SMILES	inhibition [1] [%]	inhibition [2] [%]	inhibition [3] [%]	inhibition [4] [%]	inhibition [5] [%]	inhibition [6] [%]	inhibition [7] [%]	inhibition [8] [%]
Cc1n[nH]c2ccc(-c3cncc(OC[C@@H](N)Cc4c[nH]c5ccccc45)c3)cc12	81	-1	28	75	0	15	36	44
